Source: ChEMBL document CHEMBL4513216, “Probing the Open Global Health Chemical Diversity Library for Multistage-Active Starting Points for Next-Generation Antimalarials” (ACS Infect Dis, 2020)

Experiment: Toxicity liver stage against HepG2, at 10uM
Type: cell-based
Set-up: test concentration 10 uM, cell line HepG2-A16-CD81EGFP
Settings: human, HepG2-A16-CD81EGFP cells; read-out: INHIBITION
Outline: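 Uninfected HepG2-A16-CD81EGFP cells, 3 × 10^3 per well, 1536-well, plated on prespotted compound at 10 μM final, parasite-free screening media added to match infected plates; puromycin 10 μM positive, DMSO 0.5% negative; run in parallel with 48 h PbLuc assay at 37 °C, 5% CO2; viability by CellTiter-Glo luminescence, normalized to controls.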

Structure (SMILES)	cytotoxicity at 10 µM [%]
COc1cc(CNCC(O)c2ccc(F)c(F)c2)cc2c1OCO2 (configuration not stated)	-8.28
CN(C)c1ncccc1CNC(=O)NCCN(C)C1CCCC1	-11.9
O=C(CC1Cn2ncnc2NC1=O)Nc1ccc(F)c(F)c1 (configuration not stated)	2.02
Cc1nc(O)c2nnn(C[C@H]3CCCN3C(=O)c3ccccc3C)c2n1	-7.36
CCCc1cncnc1N1CCC2(CCC(=O)N(C3CCCC3)C2)CC1	2.61
Cn1nc2c(c1NC(=O)c1ccc(C3CCCN3C3CCC3)s1)CCC2 (configuration not stated)	-5.08
Cc1cnc(N2CCOCC3(CCN(c4ccccn4)C3)C2)nc1 (configuration not stated)	6.85
Cc1nccc(NCc2cncc3c2CCN(CCN(C)C)C3)n1	-104
CS(=O)(=O)N1C[C@H](C(=O)Nc2cccnc2)[C@@H]2CCO[C@@H]2C1	-104
COC(=O)c1cc2c(=O)n(C3CC3)ccc2nc1C	-47
COc1cccc(C(C)Nc2ncnc3c2NC(=O)CN3)c1 (configuration not stated)	9.76
C[C@@H]1CN(C2CCN(c3ccccc3F)CC2)C[C@]1(C)O	-2.19
Cc1ccc(S(=O)(=O)N2CCCCC(N3CCN(C)CC3)C2)cc1F (configuration not stated)	6.24
O=C(c1c[nH]nc1-c1cccc(F)c1)N1CCNC(c2ccccc2)C1 (configuration not stated)	-3.68
CCn1c(=O)nc(N)c2c(-c3ccc(OC)cc3)csc21	-32.8
Cc1nc(CNCc2ccc(N3CCC(CO)CC3)nc2)cs1	1.58
O=C(COc1coc(CN2CCCC2)cc1=O)Nc1cc(Cl)ccc1Cl	-1.71
Cc1csc(-c2ccc(NC(=O)N3CCOCC3)cc2)n1	-9.2
Cc1ccc(-c2nc(CN3CCN(CC(=O)N(C)C)CC3)cs2)o1	-22
CCc1n[nH]c(C2CN(CCCS(C)(=O)=O)CCO2)n1 (configuration not stated)	-3.48
O=C(CS(=O)(=O)Cc1ccc(F)cc1)NCc1ccccc1F	5.96
COc1cc(S(=O)(=O)N2CCCc3ccccc32)cc(C(=O)O)c1OC	1.8
CCC[C@@H](NC(N)=O)C(=O)N1CCc2ccccc2CC1	7.79

Structure (SMILES)	cytotoxicity at 10 µM [%]
CCc1cn[nH]c1C1CCN(c2cc(C)c3cc(OC)ccc3n2)CC1	1.93
Cn1cc(CN2Cc3cn(C)nc3C(COCC3CC3)C2)cn1 (configuration not stated)	-69.8
COc1ccccc1N1CCN(C(=O)c2ccnc(N(C)C)c2)CC1	84.2
O=C1COc2cc(C(=O)NS(=O)(=O)c3ccc(F)cc3F)ccc2N1	-6.21
CNc1snc(C)c1C(=O)N1CCC(Nc2ccc(C)nn2)CC1	-8.27
CCSc1ccccc1C(=O)NCCn1nc(C(F)(F)F)n(C)c1=O	6.83
Cc1nc(NCc2nncn2C2CC2)c2c(CC(C)C)csc2n1	-5.57
CN(Cc1ccco1)C(=O)CN1CCN(C)c2ccccc2C1	-7.2
O=C(c1cn(Cc2ccc(Cl)cc2)nn1)N1CCCO1	-6.01
Cc1nc(C)c(C(=O)N2CCC(O)(Cn3ccc4ccncc43)CC2)s1	-21.7
CCCc1nn(C2CCN(C(C)C)C2=O)c(=O)o1 (configuration not stated)	-3.59
CC(C)N(Cc1cccc(Cl)c1)Cc1nc2c(cnn2C)c(=O)[nH]1	1.97
Fc1cccc(F)c1Cn1c(C2CCNCC2)cc2cccnc21	-3.4
O=C(C1CC1)N1CCC2(CCN(Cc3cccc(F)c3)CC2)CC1	-4.07
CCc1ccc(NC(=O)Nc2c(O)oc3ccccc3c2=O)cc1	5.95
CN(C)Cc1nn(C)c2c1CN(C(=O)Nc1ccc(F)cc1)C2	6.04
CN(C)C(C)(C)CNC(=O)C(C)(C)c1ccccc1F	-11.2
C=C(C)COc1cccc(C(=O)N(CC)Cc2nc(COC)no2)c1	-18
OCC1(O)CCCN(Cc2nnc(-c3ccccc3)o2)CC1 (configuration not stated)	-3.69
COc1ccnc(N2CCN(C(=O)COCC(F)(F)F)CC2)n1	-9.36
CCn1nc(C)cc1C(=O)OCC1CC(=O)N(Cc2ccccc2)C1 (configuration not stated)	6.68
CCN(C(=O)NCc1ccccc1OC(F)F)C(C)c1cccnc1 (configuration not stated)	-2.28
CCN(C(=O)c1nc2c(s1)CCCN2c1ccc(C)nn1)C(C)C	3.86

Structure (SMILES)	cytotoxicity at 10 µM [%]
Cc1cnc(CN(C)C2CCN(CCCc3ccccc3)C2)o1 (configuration not stated)	-4.02
O=C(CNC(=O)c1ccccc1I)NCc1ccccc1F	1.16
CC(=O)NC1Cc2ccc(S(=O)(=O)NCCNc3ccccn3)cc2C1 (configuration not stated)	0.126
CCN(CC)CC1CN(Cc2cccc(C#N)c2)Cc2nccn2C1 (configuration not stated)	-127
CC1Cc2ccccc2N1C(=O)Cn1nc(-c2cccs2)ccc1=O (configuration not stated)	-9.08
Cc1nc2[nH]cnc(Nc3ccn(C)n3)c-2n1	18.2
CN(C)CC1CSCCCN1S(=O)(=O)Cc1ccc(C(F)(F)F)cc1 (configuration not stated)	-5.36
CC(Cn1ccnc1)NC(=O)C1(c2ccc3c(c2)OCCO3)CCCC1 (configuration not stated)	-2.5
CN1CCCCCC1C(=O)N1CCCN(c2ccccc2)CC1 (configuration not stated)	-6.56
O=C(c1ccncc1F)N1Cc2nc(COCC3CC3)oc2C1	-99.9
CN1CCC(N(CCc2ccccc2)C(=O)c2ccc(C#N)nc2)CC1	-3.33
Cc1noc(C)c1C(=O)NCc1ccc(N2CCC(C)CC2)nc1	8.43
c1ccc(NCc2cccc(OCCN3CCOCC3)c2)nc1	0.174
O=C(c1cc2c(s1)CCC2)N1CCCC(c2cnccn2)C1 (configuration not stated)	-1.67
COCC(=O)N1CCCCC1c1ccnc(Nc2ncc(C)s2)n1 (configuration not stated)	-10.6
CCc1ccccc1NC(=O)CCc1cnn(C)c1	8.66
O=C(c1csc(-c2cccs2)n1)N1CCN2CCCCC2C1 (configuration not stated)	-3.04
COc1ccc(CN2CCC(c3cc(O)nc(C)n3)C2)c(F)c1 (configuration not stated)	0.442
Cc1cccc(-c2c[nH]c(C3CCCN3)n2)c1 (configuration not stated)	-11.4
CCCS(=O)(=O)N1CC(=O)N(CCCc2ccccc2)CC(O)C1 (configuration not stated)	-17
Cc1nccn1CCC1CCCCN1Cc1ccc(N(C)C)nc1 (configuration not stated)	21.3
Cc1cc(NC(=O)CN2CCN(c3nccs3)C(C)C2)n(C)n1 (configuration not stated)	-4.2
Cc1cc(CN2CCCC2c2noc(C(C)C)n2)on1 (configuration not stated)	-0.713

Structure (SMILES)	cytotoxicity at 10 µM [%]
CCOCCN1CCN([C@@H]2c3ccccc3C3(CCNCC3)[C@H]2O)CC1	-0.777
Cc1cc(OC(F)F)c(C(=O)N2CCC(N(C)C)CC2)s1	6.9
CCN(CC1COc2ccccc2O1)C(=O)NCCCn1cncn1 (configuration not stated)	-9.27
Cn1cc(CN2CCn3cc(CNC(=O)c4cccn4C)nc3C2)cn1	1.85
COCC(=O)N1CCCC(Cc2cnc(-c3c(C)n[nH]c3C)cn2)C1 (configuration not stated)	-4.51
O=C(NC1(c2cccc(F)c2)CCOCC1)c1ccoc1	-9.41
c1cnnc(N2CCCC(NCc3cn4ccccc4n3)C2)c1 (configuration not stated)	-5.87
OC1(CNc2ccc(Br)cn2)CCC1	6.59
CCOCC1COCCC12CCN(C(=O)CS(C)(=O)=O)CC2 (configuration not stated)	-1.99
CCOc1ccc(Br)cc1S(=O)(=O)N(CC)Cc1ccc(N(C)C)cc1	14.1
CN(Cc1nc2ccccc2[nH]1)C(=O)C(C)(C)n1cc(Cl)cn1	6.16
Cc1occc1CNC(=O)N1CCC(Cc2cnn(C)c2)C1 (configuration not stated)	-11.1
O=C(CNc1cccc2c1CCCC2)Nc1ccccc1Br	11.4
CC(=O)N1CCCN(C(=O)NC(C)c2ccc(C)o2)CC1 (configuration not stated)	2.72
CS(=O)(=O)N1CCC[C@H]1c1ncnn1-c1ccc2c(c1)OCO2	-12.8
C[C@H]1CN(C(=O)c2ccoc2)C[C@@]12CCN(CCN(C)C)C2=O	-1.77
O=C(C1CC1)N1CCC2(CCCN2Cc2ccc(F)cc2)CC1	3.35
CSCCC(=O)N(C/C=C/c1ccccc1)CCO	-4.47
Cn1cc(CN2CCC3(CCCN(C(=O)c4cscn4)C3)C2)cn1 (configuration not stated)	1.71
Cc1ccsc1C(=O)NCC1COCc2c(C)nnn2C1 (configuration not stated)	-3.51
FC(F)Oc1ccccc1CN1CCCC(c2nccn2CC2CC2)C1 (configuration not stated)	6.64
CSCCC(C)NC(=O)N1CCSC(C)(C)C1 (configuration not stated)	5.89
CCN1CCC(CNCc2c[nH]nc2C(C)(C)C)C1 (configuration not stated)	-7.77

Structure (SMILES)	cytotoxicity at 10 µM [%]
Cc1noc(CN(CCc2cccs2)Cc2cccc(C#N)c2)n1	2.27
O=C1CCCN1Cc1ncn2c1CN(C(=O)Cc1ccccc1)CCC2	6.49
CCC(=O)N1CCCCC1c1nc(CN(C)C(C)=O)cc(N(C)C)n1 (configuration not stated)	-3.17
NC(=O)C(NC(=O)CSCc1ccc(Cl)s1)c1ccccc1 (configuration not stated)	9.12
Cc1nc(N)cc(C2CCN2CCC(N)=O)n1 (configuration not stated)	-1.21
O=C(c1ccoc1)N1CC[C@@H]2O[C@@H](COCc3ccncc3)CC[C@@H]21	-80.4
O=C(C1CCCCC1)N1CCC2(CCCN2CC2CC2)CC1	3.56
CCOc1ccc(C(=O)n2cccn2)cc1	0.45
CC(C(=O)NC(N)=O)N1CCN(c2ccc(C#N)cc2F)CC1 (configuration not stated)	-4.4
CCc1noc(C)c1C(=O)N1C[C@H](NS(C)(=O)=O)[C@@H](C2CC2)C1	1.23
CCN(Cc1noc(C2CCC2)n1)C(=O)c1cnc2ccccc2c1	8.59
Cc1ccc(C)c(CSc2nnc(C(N)Cc3ccccc3)o2)c1 (configuration not stated)	-0.431
Cn1c(-c2ccccc2Cl)nc2cc(C(=O)NCC3(CO)CC3)cnc21	-4.33
OC[C@H]1CN(Cc2c(Cl)cncc2Cl)C[C@H]1CN1CCCCCC1	-112
Clc1ccc(OCCNCCn2cccn2)cc1	-14.4
CC(C)N(Cc1cnn(C)c1)C(=O)c1ccnc(N(C)C)c1	10.6
CN(Cc1noc2c1CCCC2)C(=O)C1Cc2ccccc2CN1C (configuration not stated)	4.74
CN(C)C(=O)COC[C@]12COC[C@H]1CN(Cc1ccoc1)C2	-1.56
OC(CN1CCCc2cc(OC(F)F)ccc21)Cn1cccn1 (configuration not stated)	6.85
COc1ccc(-n2cnc(Cl)c2CO)cc1	2.49
